Reference: ChEMBL document CHEMBL1156498, “4-Hydroxynonenal, an endogenous aldehyde, causes pain and neurogenic inflammation through activation of the irritant receptor TRPA1” (Proc Natl Acad Sci U S A, 2007)
pEC50: −log10 of the molar value. Each block holds one compound with its values, some of them ahead of it. Active and inactive are the calls of the source. No cut-off for these calls is given here.

Columns and labels:
Mus musculus [1] = organism: Mus musculus; assay: Inhibition of capsaicin-induction of paw lifting in Swiss mouse; assay type: functional, organism-based
Outline: (§1)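 Mouse nocifensive test: intraplantar capsaicin (0.1 nmol/20 μl, in 4% DMSO) or HNE (120 nmol/20 μl, in saline), with camphor, gentamycin or capsazepine co-injected intraplantar. Licking/lifting time recorded for 5 min; vehicle controls. Mean ± SEM; ANOVA with Bonferroni.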

Rattus norvegicus [2] = organism: Rattus norvegicus; assay: Reduction of capsaocin-induction of allodynia in rat
Mus musculus [3] = organism: Mus musculus; assay: Attenuation of capsaicin-induction of paw lifting in Swiss mouse; assay type: functional, organism-based; outline: as §1
[4] = target: Transient receptor potential cation channel subfamily A member 1 (Rattus norvegicus) (UniProt Q6RI86); assay: Activity at TRPA1 channel in rat dorsal root ganglion neurons assessed as attenuation of capsaicin-induced intracellular calcium; assay type: tissue-based
Outline: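 Cultured rat DRG neurons, Fura2/AM calcium imaging. Capsaicin (0.1 μM)-evoked [Ca2+]i responses measured in the presence of TRPA1 antagonists.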

Rattus norvegicus [5] = organism: Rattus norvegicus; assay: Induction of allodynia in rat
[6] = target: Transient receptor potential cation channel subfamily A member 1 (Rattus norvegicus) (UniProt Q6RI86); assay: Reversal of activation of TRPA1 channel in rat dorsal root ganglion neurons at 100 uM by calcium imaging in presence of camphor; assay type: tissue-based
Outline: (§2)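 Cultured rat DRG neurons, Fura2/AM ratiometric calcium imaging. HNE 100 μM-evoked [Ca2+]i rise measured with ruthenium red (1 μM), (+) camphor (1 mM), gentamycin (100 μM) or capsazepine (10 μM), each versus vehicle. n ≥ 22 cells; mean ± SEM; Bonferroni test.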

[7] = target: T1, Transient receptor potential cation channel subfamily A member 1 (Rattus norvegicus, UniProt Q6RI86); assay: Agonist activity at rat TRPA1 channel expressed in tetracycline induced HEK293 cells assessed as increase in intracellular calcium; assay type: functional, cell-based
Outline: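 Stable HEK293 FLPTREX line carrying HA-tagged rat TRPA1 under a tetracycline-inducible promoter. Expression induced with 0.1 μg/ml tetracycline 16 h before the assay. Fura2/AM [Ca2+]i read on a multiwell fluorescence plate reader, 30,000 cells per well, 10–100 μM, n = 4 wells per concentration, EC50 derived.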

[8] = target: Transient receptor potential cation channel subfamily A member 1 (Homo sapiens) (UniProt O75762); assay: Agonist activity at human TRPA1 channel expressed in xenopus oocytes assessed as membrane currents by two electrode voltage-clamp technique; assay type: functional, cell-based; conditions: Oocyte
Outline: (§3)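 Two-electrode voltage clamp at +70 mV holding potential on Xenopus oocytes expressing human TRPA1, with voltage ramps for current–voltage relationships. Agonist challenge followed by ruthenium red (10 μM) block; 2-aminoethyl diphenylborinate (200 μM) used as reference agonist.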

[9] = target: Transient receptor potential cation channel subfamily A member 1 (Rattus norvegicus) (UniProt Q6RI86); assay: Activation of TRPA1 channel in rat dorsal root ganglion neurons assessed as increase in intracellular calcium level at 50 uM; assay type: tissue-based
Outline: (§4)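 Cultured rat dorsal root ganglion neurons loaded with Fura2/AM. HNE bath-applied across 30–500 μM. Ratiometric calcium imaging of the rise in [Ca2+]i, with capsaicin response recorded. Dose–response curve built from n ≥ 22 cells; mean ± SEM.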

[10] = target: Transient receptor potential cation channel subfamily A member 1 (Rattus norvegicus) (UniProt Q6RI86); assay: Reversal of activation of TRPA1 channel in rat dorsal root ganglion neurons at 100 uM by calcium imaging in presence of gentamycin; assay type: tissue-based; outline: as §2
Mus musculus [11] = organism: Mus musculus; assay: Induction of paw licking in Swiss mouse; assay type: functional, organism-based
Outline: (§5)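 Male Swiss mice injected intraplantar with HNE at 15–240 nmol in 20 μl saline, then placed in a chamber. Total time licking and lifting the injected paw recorded for 5 min.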

Mus musculus [12] = organism: Mus musculus; assay: Induction of paw lifting in Swiss mouse; assay type: functional, organism-based; outline: as §5
Mus musculus [13] = assay: Induction of paw lifting in TRPA1-deficient intraplantarly dosed Swiss mouse at 120 nmol/paw; assay type: functional, organism-based
Outline: (§6)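 Male TRPA1-deficient mice and wild-type littermates (about 30 g) injected intraplantar with HNE 120 nmol in 20 μl 0.9% saline. Total licking/lifting time recorded for 5 min, scored blind to genotype. n = 6 per group; single-factor ANOVA.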

[14] = target: Transient receptor potential cation channel subfamily A member 1 (Rattus norvegicus) (UniProt Q6RI86); assay: Reversal of activation of TRPA1 channel in rat dorsal root ganglion neurons at 100 uM by calcium imaging in presence of capsazepine; assay type: tissue-based; outline: as §2
[15] = target: Transient receptor potential cation channel subfamily A member 1 (Rattus norvegicus) (UniProt Q6RI86); assay: Reversal of activation of TRPA1 channel in rat dorsal root ganglion neurons at 100 uM by calcium imaging in presence of ruthenium red; assay type: tissue-based; outline: as §2
Mus musculus [16] = assay: Induction of paw licking in intraplantarly dosed TRPA1-deficient Swiss mouse at 120 nmol/paw; assay type: functional, organism-based; outline: as §6
Rattus norvegicus [17] = organism: Rattus norvegicus; assay: Reversal of induction of allodynia in rat in presence of gentamycin
Mus musculus [18] = assay: Induction of paw lifting in intraplantarly dosed Swiss mouse at 120 nmol/paw; assay type: functional, organism-based
Outline: (§7)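 Male Swiss mice injected intraplantar with HNE 120 nmol in 20 μl 0.9% saline. Time spent licking and lifting the injected paw recorded for 5 min immediately after injection; vehicle controls.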

Spinal cord [19] = assay: Induction of neurogenic inflammation in rat dorsal spinal cord assessed as substance P release for 20 mins; assay type: functional, tissue-based
Outline: (§8)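 Rat lumbar dorsal spinal cord or esophagus slices (≈0.4 mm), stabilized 60 min in Krebs' solution at 37°C. Agonist superfused 20 min (HNE 50 or 100 μM). Fractions collected every 10 min into ethanoic acid (final 2 N), freeze-dried, and assayed for SP- or CGRP-like immunoreactivity (fmol/g/20 min). Controls: capsaicin desensitization (10 μM, 20 min) or 2 mM EGTA. n ≥ 4 slices; mean ± SEM.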

Esophagus [20] = assay: Induction of neurogenic inflammation in rat esophagus assessed as CGRP peptide release for 20 mins; assay type: functional, tissue-based; outline: as §8
[21] = target: T1, Transient receptor potential cation channel subfamily A member 1; assay: Activation of TRPA1 channel in rat dorsal root ganglion neurons assessed as increase in intracellular calcium level; assay type: tissue-based
Outline: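 Rat DRG neurons in culture, loaded with Fura2/AM and read by ratiometric calcium imaging. Agonist applied in the bath at 30–500 μM, with a concentration-response used to derive the EC50. n ≥ 22 cells.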

Mus musculus [22] = assay: Induction of paw licking in intraplantarly dosed Swiss mouse at 120 nmol/paw; assay type: functional, organism-based; outline: as §7
Esophagus [23] = assay: Induction of neurogenic inflammation in rat esophagus assessed as substance P release for 20 mins; assay type: functional, tissue-based; outline: as §8
[24] = target: Transient receptor potential cation channel subfamily A member 1 (Rattus norvegicus) (UniProt Q6RI86); assay: Activation of TRPA1 channel in rat dorsal root ganglion neurons assessed as increase in intracellular calcium level at 300 uM; assay type: tissue-based; outline: as §4
Rattus norvegicus [25] = assay: Increase in plasma extravasation in intraplantar dosed rat hind paw; assay type: functional, organism-based
Outline: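 Male Sprague–Dawley rats (250 g) given Evans Blue (30 mg/kg) into the tail vein 1 min before intraplantar HNE (60–150 nmol in 30 μl) or vehicle. Killed by exsanguination at 30 min; paw skin dye extracted in formamide 48 h at room temperature in the dark and read at 620 nm, expressed as ng/g wet tissue. SR140333 (1.6 μmol/kg i.v.) given 15 min before. n ≥ 4.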

Spinal cord [26] = assay: Induction of neurogenic inflammation in rat dorsal spinal cord assessed as CGRP peptide release for 20 mins; assay type: functional, tissue-based; outline: as §8
[27] = target: Transient receptor potential cation channel subfamily A member 1 (Rattus norvegicus) (UniProt Q6RI86); assay: Agonist activity at rat TRPA1 channel expressed in HEK293 cells assessed as increase in intracellular calcium; assay type: functional, cell-based
Outline: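 Stable Flp-In HEK293 line expressing C-terminally HA11-tagged rat TRPA1 under a tetracycline-inducible promoter, induced with 0.1 μg/ml tetracycline 16 h before testing. Uninduced and vector-control cells also tested. Fura2/AM [Ca2+]i read in a fluorescence plate reader, 30,000 cells per well, n = 4 wells per concentration. Concentration–response used to derive EC50.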

Mus musculus [28] = organism: Mus musculus; assay: Reversal of induction of paw lifting in Swiss mouse at 15 to 240 nmol/paw in presence gentamycin; assay type: functional, organism-based; outline: as §1
[29] = target: Transient receptor potential cation channel subfamily A member 1 (Homo sapiens) (UniProt O75762); assay: Reversal of activation of human TRPA1 channel expressed in xenopus oocytes by two electrode voltage-clamp technique in presence of ruthenium red; assay type: cell-based; conditions: Oocyte; outline: as §3
Rattus norvegicus [30] = organism: Rattus norvegicus; assay: Reversal of induction of allodynia in rat in presence of camphor
Rattus norvegicus [31] = organism: Rattus norvegicus; assay: Reversal of induction of allodynia in rat in presence of capsazepine
Spinal cord [32] = assay: Induction of neurogenic inflammation in rat dorsal spinal cord assessed as substance P release per 20 mins at 10 uM in calcium free medium; assay type: functional
Outline: (§9)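 Rat dorsal spinal cord or esophagus slices superfused in Krebs' solution at 37°C, with extracellular Ca2+ chelated by 2 mM EGTA added to the bath. Fractions collected every 10 min into ethanoic acid (final 2 N), freeze-dried, and assayed for SP or CGRP immunoreactivity. Results in fmol/g/20 min, at least four experiments.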

Esophagus [33] = assay: Induction of neurogenic inflammation in rat esophagus assessed as CGRP release per 20 mins at 50 uM in calcium free medium; assay type: functional; outline: as §9
Spinal cord [34] = assay: Induction of neurogenic inflammation in capsaicin desensitized rat dorsal spinal cord assessed as substance P release per 20 mins at 10 uM; assay type: functional
Outline: (§10)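 Rat lumbar dorsal spinal cord or esophagus slices (~0.4 mm), superfused in Krebs' solution at 37°C after 60 min stabilization. Tissue desensitized beforehand with 10 μM capsaicin for 20 min. Fractions collected at 10-min intervals into ethanoic acid (final 2 N), freeze-dried, and assayed for SP or CGRP immunoreactivity. Results in fmol/g/20 min, at least four experiments.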

Esophagus [35] = assay: Induction of neurogenic inflammation in rat esophagus assessed as CGRP release per 20 mins at 50 uM; assay type: functional
Outline: (§11)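 Rat lumbar dorsal spinal cord or esophagus slices (~0.4 mm), stabilized 60 min in Krebs' solution at 37°C, then superfused. Fractions collected at 10-min intervals into ethanoic acid (final 2 N), freeze-dried, reconstituted, and assayed for SP or CGRP immunoreactivity. Results in fmol/g/20 min, at least four experiments.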

Esophagus [36] = assay: Induction of neurogenic inflammation in capsaicin desensitized rat esophagus assessed as substance P release per 20 mins at 50 uM; assay type: functional; outline: as §10
Spinal cord [37] = assay: Induction of neurogenic inflammation in rat dorsal spinal cord assessed as CGRP peptide release per 20 mins at 10 uM; assay type: functional; outline: as §11
Esophagus [38] = assay: Induction of neurogenic inflammation in capsaicin desensitized rat esophagus assessed as CGRP release per 20 mins at 50 uM; assay type: functional; outline: as §10
Spinal cord [39] = assay: Induction of neurogenic inflammation in capsaicin desensitized rat dorsal spinal cord assessed as CGRP peptide release per 20 mins at 10 uM; assay type: functional; outline: as §10
Spinal cord [40] = assay: Induction of neurogenic inflammation in rat dorsal spinal cord assessed as substance P release per 20 mins at 10 uM; assay type: functional; outline: as §11
Esophagus [41] = assay: Induction of neurogenic inflammation in rat esophagus assessed as substance P release per 20 mins at 50 uM; assay type: functional; outline: as §11
Spinal cord [42] = assay: Induction of neurogenic inflammation in rat dorsal spinal cord assessed as CGRP release per 20 mins at 10 uM in calcium free medium; assay type: functional; outline: as §9
Esophagus [43] = assay: Induction of neurogenic inflammation in rat esophagus assessed as substance P release per 20 mins at 50 uM in calcium free medium; assay type: functional; outline: as §9

Transient receptor potential cation channel subfamily A member 1 (Rattus norvegicus), sequence (Q6RI86 whole entry): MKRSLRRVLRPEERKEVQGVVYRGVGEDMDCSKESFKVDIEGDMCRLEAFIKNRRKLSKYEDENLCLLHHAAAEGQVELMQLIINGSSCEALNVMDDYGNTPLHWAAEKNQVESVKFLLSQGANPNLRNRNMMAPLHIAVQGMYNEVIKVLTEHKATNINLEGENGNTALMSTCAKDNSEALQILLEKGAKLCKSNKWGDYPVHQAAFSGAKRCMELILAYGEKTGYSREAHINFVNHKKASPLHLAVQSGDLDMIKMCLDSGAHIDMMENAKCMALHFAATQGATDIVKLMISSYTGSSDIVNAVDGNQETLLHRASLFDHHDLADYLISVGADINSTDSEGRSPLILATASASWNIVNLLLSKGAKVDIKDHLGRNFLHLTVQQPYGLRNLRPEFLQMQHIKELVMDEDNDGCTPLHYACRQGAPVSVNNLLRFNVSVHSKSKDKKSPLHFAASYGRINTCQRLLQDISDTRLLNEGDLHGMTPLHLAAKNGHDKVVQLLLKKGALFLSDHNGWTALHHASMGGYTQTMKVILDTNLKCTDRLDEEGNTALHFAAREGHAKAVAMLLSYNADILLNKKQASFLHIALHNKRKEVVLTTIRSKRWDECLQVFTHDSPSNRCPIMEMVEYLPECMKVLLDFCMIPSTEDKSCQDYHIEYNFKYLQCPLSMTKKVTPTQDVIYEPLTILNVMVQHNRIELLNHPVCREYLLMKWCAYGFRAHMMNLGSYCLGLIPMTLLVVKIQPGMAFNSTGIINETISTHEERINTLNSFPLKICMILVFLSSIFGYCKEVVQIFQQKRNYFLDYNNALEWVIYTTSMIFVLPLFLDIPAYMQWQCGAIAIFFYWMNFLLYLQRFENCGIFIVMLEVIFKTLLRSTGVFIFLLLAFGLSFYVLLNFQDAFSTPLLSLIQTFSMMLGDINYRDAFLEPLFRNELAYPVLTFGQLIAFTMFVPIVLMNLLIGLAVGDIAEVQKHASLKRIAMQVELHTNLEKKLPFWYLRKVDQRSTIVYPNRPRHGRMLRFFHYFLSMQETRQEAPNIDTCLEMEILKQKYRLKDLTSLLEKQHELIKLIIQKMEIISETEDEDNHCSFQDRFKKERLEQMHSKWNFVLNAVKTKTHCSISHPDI
Transient receptor potential cation channel subfamily A member 1 (Homo sapiens), sequence (O75762 whole entry): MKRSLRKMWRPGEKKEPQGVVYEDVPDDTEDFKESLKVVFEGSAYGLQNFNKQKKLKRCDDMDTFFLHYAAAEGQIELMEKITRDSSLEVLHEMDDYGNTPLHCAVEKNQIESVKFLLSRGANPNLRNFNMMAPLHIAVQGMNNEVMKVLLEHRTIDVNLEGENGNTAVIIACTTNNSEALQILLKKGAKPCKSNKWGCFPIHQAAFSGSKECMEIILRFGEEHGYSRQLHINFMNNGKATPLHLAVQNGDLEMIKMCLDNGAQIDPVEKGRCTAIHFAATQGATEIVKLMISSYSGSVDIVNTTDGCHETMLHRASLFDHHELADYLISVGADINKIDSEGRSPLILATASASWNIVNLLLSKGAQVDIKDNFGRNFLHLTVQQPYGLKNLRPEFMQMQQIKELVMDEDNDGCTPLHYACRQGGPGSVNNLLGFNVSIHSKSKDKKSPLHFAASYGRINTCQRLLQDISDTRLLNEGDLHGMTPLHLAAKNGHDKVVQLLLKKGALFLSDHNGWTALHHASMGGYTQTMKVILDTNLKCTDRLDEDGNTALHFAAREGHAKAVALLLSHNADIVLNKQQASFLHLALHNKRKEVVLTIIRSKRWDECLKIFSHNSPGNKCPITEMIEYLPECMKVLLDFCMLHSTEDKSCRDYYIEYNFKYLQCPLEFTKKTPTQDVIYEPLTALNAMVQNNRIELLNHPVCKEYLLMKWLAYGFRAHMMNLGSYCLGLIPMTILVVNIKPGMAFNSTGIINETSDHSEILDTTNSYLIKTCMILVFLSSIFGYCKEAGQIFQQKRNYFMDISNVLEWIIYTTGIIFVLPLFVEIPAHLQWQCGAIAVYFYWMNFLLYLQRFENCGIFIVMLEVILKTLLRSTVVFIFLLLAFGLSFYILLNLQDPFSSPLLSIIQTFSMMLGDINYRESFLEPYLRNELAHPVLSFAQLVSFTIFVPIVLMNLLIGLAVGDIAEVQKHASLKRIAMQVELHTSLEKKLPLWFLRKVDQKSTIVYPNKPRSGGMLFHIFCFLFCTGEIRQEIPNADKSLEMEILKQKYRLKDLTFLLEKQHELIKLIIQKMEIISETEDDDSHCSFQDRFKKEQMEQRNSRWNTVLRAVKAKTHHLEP
T1 sequence (Q6RI86 whole entry): as the sequence (Q6RI86 whole entry) above

Structure (SMILES): CC12CCC(CC1=O)C2(C)C (stereo not drawn)
Activity (Mus musculus [1]): Active

Activity [4]: Active
Structure (SMILES): Oc1cc2c(cc1O)CN(C(=S)NCCc1ccc(Cl)cc1)CCC2
Activity (Rattus norvegicus [2]): Active
Activity (Mus musculus [3]): Active

Structure (SMILES): CCCCCC(O)/C=C/C=O (stereo not drawn) [4-HYDROXYNON-2-ENAL]
Activity (Rattus norvegicus [5]): Dose-dependent effect
Activity [6]: inactive
pEC50 [7]: 4.57
Activity [8]: Active
Activity [9]: Active
Activity [10]: inactive
Activity (Mus musculus [11]): Dose-dependent effect
Activity (Mus musculus [12]): Dose-dependent effect
Activity (Mus musculus [13]): inactive
Activity [14]: Active
Activity [15]: inactive
Activity (Mus musculus [16]): inactive
Activity (Rattus norvegicus [17]): inactive
Activity (Mus musculus [18]): Active
Activity (Spinal cord [19]): Active
Activity (Esophagus [20]): Active
pEC50 [21]: 4.11
Activity (Mus musculus [22]): Active
Activity (Esophagus [23]): Active
Activity [24]: Active
Activity (Rattus norvegicus [25]): Dose-dependent effect
Activity (Spinal cord [26]): Active
Activity [27]: inactive
Activity (Mus musculus [28]): inactive
Activity [29]: Active
Activity (Rattus norvegicus [30]): inactive
Activity (Rattus norvegicus [31]): Active

Structure (SMILES): O=C/C=C/c1ccccc1 [CINNAMALDEHYDE]
Activity (Spinal cord [32]): 34.5 fmol/g
Activity (Esophagus [33]): 19.2 fmol/g
Activity (Spinal cord [34]): 23.7 fmol/g
Activity (Esophagus [35]): 93.2 fmol/g
Activity (Esophagus [36]): 5.8 fmol/g
Activity (Spinal cord [37]): 720.4 fmol/g
Activity (Esophagus [38]): 17.8 fmol/g
Activity (Spinal cord [39]): 63.8 fmol/g
Activity (Spinal cord [40]): 160.5 fmol/g
Activity (Esophagus [41]): 31.5 fmol/g
Activity (Spinal cord [42]): 118.5 fmol/g
Activity (Esophagus [43]): 6.3 fmol/g
